For assay [1], the target named is T1, Transient receptor potential cation channel subfamily V member 1 (Homo sapiens, UniProt Q8NER1). Description: Agonist activity at human brain TRPV1 expressed in HEK293T cells assessed as intracellular Ca2+ influx at 100 uM by Fluo-4 AM staining-based fluorescence analysis. Type of assay: cell-based. Particulars: HEK-293T. Put shortly:
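Stable hTRPV1 in HEK293T (G418 selected), Fluo-4 loaded, 37 °C. 100 μM compound alone, or pretreated 3 min before 0.01 μM capsaicin; 10 μM BCTC reference. Data as % of 10 μM capsaicin.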

Assay [2] concerns the target T1, Transient receptor potential cation channel subfamily V member 1. Put plainly: Competitive antagonist activity at […] Wistar rat DRG neurons assessed as inhibition of CAP-induced intracellular Ca2+ influx at 100 uM preincubated for 3 mins followed by CAP challenge. It counts as cell-based. Put shortly:
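Primary DRG neurons from 4-week-old Wistar rats, collagenase-dissociated, cultured with NGF 24−36 h. Fluo-4 Ca2+ imaging with superfusion of 0.1 μM capsaicin and 100 μM compound.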

Assay [3] shares this target. Description: Antagonist activity at human brain TRPV1 expressed in HEK293T cells assessed as inhibition of heat-induced intracellular Ca2+ influx measured for 42 mins by fluorescence-based assay. Type of assay: cell-based, HEK-293T. The procedure, abridged:
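hTRPV1-HEK293T, Fluo-4 loaded; antagonist pretreated 3 min, plate heated from 40 to 45 °C, Ca2+ signal recorded 42 min. Data as % of heat response; IC50 from dose curve; n = 4−10.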

Assay [4] deals with Transient receptor potential cation channel subfamily M member 8 (Mus musculus) (UniProt Q8R4D5). Particulars: Dorsal root ganglion, HEK T-REx, 100 uM.
The target is the same in assay [5]. Particulars: Dorsal root ganglion, HEK T-REx, 10 to 50 uM.
For assay [6] the target is unchanged. The note with it: Dorsal root ganglion, HEK T-REx, 3 to 30 uM.
Assay [7] shares this target. Particulars: Dorsal root ganglion, HEK T-REx, 10 to 50 uM. The source holds these as a separate data set.
The target in assay [8] is T2, Transient receptor potential cation channel subfamily V member 3 (Homo sapiens) (UniProt Q8NET8).
T2 sequence (whole entry): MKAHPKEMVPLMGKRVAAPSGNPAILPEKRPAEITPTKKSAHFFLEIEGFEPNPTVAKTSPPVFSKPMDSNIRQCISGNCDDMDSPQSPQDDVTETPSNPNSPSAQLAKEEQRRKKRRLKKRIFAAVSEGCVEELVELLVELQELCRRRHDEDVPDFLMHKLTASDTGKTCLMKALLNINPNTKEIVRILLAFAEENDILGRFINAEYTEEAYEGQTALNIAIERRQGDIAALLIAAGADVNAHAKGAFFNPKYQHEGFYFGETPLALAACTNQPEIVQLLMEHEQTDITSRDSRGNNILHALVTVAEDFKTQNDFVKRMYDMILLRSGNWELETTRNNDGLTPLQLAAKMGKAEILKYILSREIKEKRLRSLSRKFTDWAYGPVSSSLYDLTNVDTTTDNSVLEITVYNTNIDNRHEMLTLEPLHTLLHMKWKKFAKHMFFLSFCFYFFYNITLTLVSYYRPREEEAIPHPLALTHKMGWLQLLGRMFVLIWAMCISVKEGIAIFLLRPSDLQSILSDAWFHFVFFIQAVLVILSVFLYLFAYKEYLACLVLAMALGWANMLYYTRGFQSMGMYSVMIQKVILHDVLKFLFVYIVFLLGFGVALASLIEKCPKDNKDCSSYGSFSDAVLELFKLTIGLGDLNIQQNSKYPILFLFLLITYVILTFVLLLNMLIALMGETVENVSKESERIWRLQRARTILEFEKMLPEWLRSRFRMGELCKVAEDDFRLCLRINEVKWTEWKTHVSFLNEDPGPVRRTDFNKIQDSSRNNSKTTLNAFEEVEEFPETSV
Put plainly: Antagonist activity at human TRPV3 expressed in HEK293T cells assessed as menthol-induced intracellular Ca2+ influx at 100 uM by Fluo-4 AM staining-based fluorescence analysis. Type of assay: cell-based. The note with it: HEK-293T. The procedure, abridged:
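hTRPV3 transiently expressed in HEK293T; loading and assay at 25 °C, Fluo-4 with probenecid buffer pH 7.4. Agonist 100 and 300 μM menthol, 5 μM ruthenium red as reference; 100 μM compound alone or pretreated 3 min. Data as % of 1000 μM menthol.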

Assay [9] concerns the target Transient receptor potential cation channel subfamily M member 8 (Mus musculus) (UniProt Q8R4D5). Particulars: Dorsal root ganglion, HEK T-REx, 100 uM. The source holds these as a separate data set.
For assay [10], the target named is T3, Transient receptor potential cation channel subfamily A member 1 (Homo sapiens, UniProt O75762). Put plainly: Antagonist activity at TRPA1 isolated from human W138 cells expressed in HEK293T cells assessed as AITC-induced intracellular Ca2+ influx at 100 uM by Fluo-4 AM staining-based fluorescence analysis. Type of assay: cell-based. Particulars: HEK-293T.

Assay [11] addresses Transient receptor potential cation channel subfamily M member 8 (Mus musculus) (UniProt Q8R4D5). Particulars: Dorsal root ganglion, HEK T-REx, 3 to 30 uM. This is another data set of the same source.
Assay [12] shares this target. Particulars: Dorsal root ganglion, HEK T-REx, 3 to 30 uM. This is another data set of the same source.
Assay [13] addresses T3, Transient receptor potential cation channel subfamily A member 1. Put plainly: Agonist activity at TRPA1 isolated from human W138 cells expressed in HEK T-REx cells assessed as intracellular Ca2+ influx at 10 to 100 uM by Fluo-4 AM staining-based fluorescence analysis. Type of assay: cell-based. Put shortly: (§1)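 Tetracycline-induced (1 μg/mL) stable hTRPA1 in HEK T-REx cells, Fluo-4 AM loaded (3 μM, 1 h, 37 °C) in HEPES buffer pH 7.4 with probenecid; Ca2+ read at 37 °C. Compound 0.01−100 μM; HC-030031 30 μM pretreated 3 min. Responses as % of 5 μM ionomycin or of 100 μM AITC; TREx cells without TRPA1 as control; n = 4−8.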

The target of assay [14] is T1, Transient receptor potential cation channel subfamily V member 1. Description: Competitive antagonist activity at human brain TRPV1 expressed in HEK293T cells assessed as inhibition of CAP-induced intracellular Ca2+ influx preincubated for 3 mins followed by CAP challenge. Particulars: HEK-293T. It counts as cell-based. The procedure, abridged: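 hTRPV1-HEK293T, Fluo-4 Ca2+ at 37 °C; antagonist (0.3−100 μM) preincubated 3 min then 0.01 μM capsaicin; DMSO final 0.1−1%. IC50 from dose−inhibition curves; data as % of 10 μM capsaicin.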

Assay [15] shares this target. Description: Antagonist activity at human brain TRPV1 expressed in HEK293T cells assessed as inhibition of proton-induced intracellular Ca2+ influx at 10 uM by fluorescence-based assay. The note with it: HEK-293T.
For assay [16], the target named is T3, Transient receptor potential cation channel subfamily A member 1. Put plainly: Agonist activity at TRPA1 isolated from human W138 cells expressed in HEK293T cells assessed as intracellular Ca2+ influx at 100 uM by Fluo-4 AM staining-based fluorescence analysis in presence of antagonist HC-030031. Type of assay: cell-based. The procedure, abridged: as §1

Structures are written as SMILES. Active and inactive are the calls of the source. The rule behind the calls is not given here.

T1 sequence (Q8NER1 whole entry): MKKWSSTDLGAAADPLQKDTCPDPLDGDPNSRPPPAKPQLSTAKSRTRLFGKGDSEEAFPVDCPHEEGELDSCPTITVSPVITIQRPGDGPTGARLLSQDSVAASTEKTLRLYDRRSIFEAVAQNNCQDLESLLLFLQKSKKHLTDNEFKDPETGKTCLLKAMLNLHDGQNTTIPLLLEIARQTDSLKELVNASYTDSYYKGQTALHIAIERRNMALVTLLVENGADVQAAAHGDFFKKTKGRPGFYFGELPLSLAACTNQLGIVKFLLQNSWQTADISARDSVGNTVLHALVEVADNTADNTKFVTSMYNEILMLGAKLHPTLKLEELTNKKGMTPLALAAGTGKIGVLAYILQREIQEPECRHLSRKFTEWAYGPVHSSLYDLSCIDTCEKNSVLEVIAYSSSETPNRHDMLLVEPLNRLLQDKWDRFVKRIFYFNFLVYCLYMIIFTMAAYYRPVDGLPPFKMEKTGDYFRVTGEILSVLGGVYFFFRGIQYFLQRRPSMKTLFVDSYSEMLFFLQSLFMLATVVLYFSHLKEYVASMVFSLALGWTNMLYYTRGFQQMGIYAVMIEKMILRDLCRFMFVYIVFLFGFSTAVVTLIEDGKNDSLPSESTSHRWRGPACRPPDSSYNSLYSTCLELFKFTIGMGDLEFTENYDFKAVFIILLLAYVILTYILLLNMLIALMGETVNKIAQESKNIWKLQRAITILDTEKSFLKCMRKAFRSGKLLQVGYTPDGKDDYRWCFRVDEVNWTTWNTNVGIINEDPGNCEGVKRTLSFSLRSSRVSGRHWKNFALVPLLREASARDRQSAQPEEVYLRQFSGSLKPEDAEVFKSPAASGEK
T3 sequence (O75762 whole entry): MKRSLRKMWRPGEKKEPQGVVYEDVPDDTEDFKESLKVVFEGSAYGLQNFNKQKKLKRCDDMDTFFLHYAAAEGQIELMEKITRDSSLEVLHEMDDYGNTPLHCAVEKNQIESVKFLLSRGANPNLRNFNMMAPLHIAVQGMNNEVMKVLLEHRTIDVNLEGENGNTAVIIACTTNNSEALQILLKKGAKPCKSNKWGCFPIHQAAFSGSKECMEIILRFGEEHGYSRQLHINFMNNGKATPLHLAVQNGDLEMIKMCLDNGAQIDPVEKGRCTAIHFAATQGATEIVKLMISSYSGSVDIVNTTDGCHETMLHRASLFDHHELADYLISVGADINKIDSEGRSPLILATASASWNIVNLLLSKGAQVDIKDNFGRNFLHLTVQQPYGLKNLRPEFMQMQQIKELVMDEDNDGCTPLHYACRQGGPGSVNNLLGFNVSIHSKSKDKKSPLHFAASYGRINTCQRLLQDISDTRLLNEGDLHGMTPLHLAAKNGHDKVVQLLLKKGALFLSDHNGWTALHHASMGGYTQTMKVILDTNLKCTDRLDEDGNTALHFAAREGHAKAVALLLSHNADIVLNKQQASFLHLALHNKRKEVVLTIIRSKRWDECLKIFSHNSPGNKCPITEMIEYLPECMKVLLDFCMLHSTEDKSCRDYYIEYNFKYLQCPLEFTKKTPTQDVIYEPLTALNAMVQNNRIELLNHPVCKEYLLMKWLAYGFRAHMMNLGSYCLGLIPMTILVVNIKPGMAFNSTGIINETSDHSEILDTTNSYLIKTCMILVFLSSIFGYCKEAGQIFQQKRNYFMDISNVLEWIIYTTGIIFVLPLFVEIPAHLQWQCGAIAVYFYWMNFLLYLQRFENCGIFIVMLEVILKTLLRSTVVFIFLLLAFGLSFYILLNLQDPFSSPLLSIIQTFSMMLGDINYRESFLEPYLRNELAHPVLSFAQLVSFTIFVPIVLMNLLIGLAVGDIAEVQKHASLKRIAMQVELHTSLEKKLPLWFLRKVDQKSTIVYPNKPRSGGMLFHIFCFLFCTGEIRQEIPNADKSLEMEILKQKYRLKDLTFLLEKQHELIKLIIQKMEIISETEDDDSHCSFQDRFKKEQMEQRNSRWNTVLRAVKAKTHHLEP
Chain of Transient receptor potential cation channel subfamily M member 8 (Mus musculus) (Q8R4D5 whole entry): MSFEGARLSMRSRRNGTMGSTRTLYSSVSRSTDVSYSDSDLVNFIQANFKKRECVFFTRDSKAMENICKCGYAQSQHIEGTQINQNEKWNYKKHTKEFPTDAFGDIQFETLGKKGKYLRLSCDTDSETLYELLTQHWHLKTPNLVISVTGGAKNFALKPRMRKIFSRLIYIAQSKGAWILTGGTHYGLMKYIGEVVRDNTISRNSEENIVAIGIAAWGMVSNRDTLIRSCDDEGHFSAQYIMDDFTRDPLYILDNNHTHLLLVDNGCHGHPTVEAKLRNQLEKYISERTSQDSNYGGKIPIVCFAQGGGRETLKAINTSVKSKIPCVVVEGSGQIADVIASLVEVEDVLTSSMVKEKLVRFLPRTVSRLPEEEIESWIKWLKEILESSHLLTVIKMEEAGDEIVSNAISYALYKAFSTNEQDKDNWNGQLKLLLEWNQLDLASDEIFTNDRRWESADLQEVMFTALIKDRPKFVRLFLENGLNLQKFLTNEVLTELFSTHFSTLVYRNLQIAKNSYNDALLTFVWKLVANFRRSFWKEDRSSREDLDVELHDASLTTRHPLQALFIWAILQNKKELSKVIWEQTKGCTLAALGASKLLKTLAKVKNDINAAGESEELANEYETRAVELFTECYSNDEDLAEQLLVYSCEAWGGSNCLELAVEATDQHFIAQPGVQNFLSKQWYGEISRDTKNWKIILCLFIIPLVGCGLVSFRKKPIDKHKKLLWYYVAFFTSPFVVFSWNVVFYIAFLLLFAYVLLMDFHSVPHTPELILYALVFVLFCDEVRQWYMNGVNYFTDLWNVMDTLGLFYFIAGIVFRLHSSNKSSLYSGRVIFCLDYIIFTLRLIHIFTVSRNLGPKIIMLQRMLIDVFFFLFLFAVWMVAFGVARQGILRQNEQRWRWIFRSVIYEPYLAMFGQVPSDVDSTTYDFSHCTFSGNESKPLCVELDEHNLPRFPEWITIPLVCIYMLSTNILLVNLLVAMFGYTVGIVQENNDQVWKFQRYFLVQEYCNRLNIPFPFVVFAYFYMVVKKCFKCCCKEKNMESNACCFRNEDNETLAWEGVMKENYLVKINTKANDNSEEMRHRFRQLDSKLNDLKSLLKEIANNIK

A word on the IC50: it is the point on the concentration scale where inhibition reaches its midpoint. For the molecule `CC[C@H]1C[C@@H]2CN3CCc4c([nH]c5ccc(OC)cc45)[C@](C(=O)OC)(C2)[C@H]13` [VOACANGINE], the result in [1], in [8], in [10], in assay [13] and in assay [16] was inactive. Further, the inhibition result in assay [2], in assay [4], in assay [5], in assay [9], in [11] and in assay [12] was “Active” each time. The inhibition result in assay [14] is “Active”. Besides, the half-maximal inhibitory concentration (IC50) in [3] amounted to 24 µM. Besides, the inhibition result in assay [3] (HEK-293T) was “Dose-dependent effect”. Also, the inhibition result in assay [6], in assay [7] and in assay [15] was “inactive” each time.

The record behind these values is ChEMBL document CHEMBL3108739, “Activation and inhibition of thermosensitive TRP channels by voacangine, an alkaloid present in Voacanga africana, an African tree” (J Nat Prod, 2014).
